In ChEMBL document CHEMBL4382192, “Discovery of a potent dual ALK and EGFR T790M inhibitor” (Eur J Med Chem, 2017):

Key:
[1] = tested on: Tyrosine-protein kinase ABL1 (Homo sapiens), P00519 [Y253F]; test: Binding affinity to human phosphorylated ABL1 Y253F mutant (S229 to K512 residues) expressed in mammalian expression system assessed as residual binding level at 1 uM by Kinomescan method relative to control
In short: (§1)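 Kinome-wide selectivity panel run by the KINOMEscan method, with the test compound at a single concentration of 1 μM. Wild-type and mutant kinases were profiled in the same screen.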

[2] = target: Atypical kinase COQ8A, mitochondrial (Homo sapiens) (UniProt Q8NI60); test: Binding affinity to wild-type human full length ADCK3 (M280 to Q647 residues) expressed in bacterial expression system assessed as residual binding level at 1 uM by Kinomescan method relative to control
[3] = target: Serine/threonine-protein kinase DCLK1 (Homo sapiens) (UniProt O15075); test: Binding affinity to wild-type human partial length DCAMKL1 (L270 to A662 residues) expressed in mammalian expression system assessed as residual binding level at 1 uM by Kinomescan method relative to control
[4] = tested on: Epidermal growth factor receptor (Homo sapiens), P00533 [L858R]; test: Binding affinity to human partial length EGFR L858R mutant (R669 to V1011 residues) expressed in bacterial expression system assessed as residual binding level at 1 uM by Kinomescan method relative to control; in short: as §1
[5] = target: Serine/threonine-protein kinase/endoribonuclease IRE1 (Homo sapiens) (UniProt O75460); test: Binding affinity to wild-type human partial length ERN1 (S551 to E852 residues) expressed in mammalian expression system assessed as residual binding level at 1 uM by Kinomescan method relative to control
[6] = target: Beta-adrenergic receptor kinase 1 (Homo sapiens) (UniProt P25098); test: Binding affinity to wild-type human full length GRK2 (M1 to L689 residues) expressed in mammalian expression system assessed as residual binding level at 1 uM by Kinomescan method relative to control
In short: (§2)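 Single-point kinome-wide KINOMEscan binding panel, test compound at 1 μM, run by the provider's standard protocol.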

[7] = target: Insulin receptor-related protein (Homo sapiens) (UniProt P14616); test: Binding affinity to wild-type human partial length INSRR (R950 to E1278 residues) expressed in bacterial expression system assessed as residual binding level at 1 uM by Kinomescan method relative to control
[8] = target: Serine/threonine-protein kinase LATS1 (Homo sapiens) (UniProt O95835); test: Binding affinity to wild-type human partial length LATS1 (Q678 to V1130 residues) expressed in bacterial expression system assessed as residual binding level at 1 uM by Kinomescan method relative to control
[9] = target: Serine/threonine-protein kinase MARK2 (Homo sapiens) (UniProt Q7KZI7); test: Binding affinity to wild-type human partial length MARK2 (M1 to R450 residues) expressed in bacterial expression system assessed as residual binding level at 1 uM by Kinomescan method relative to control
Sequence of Serine/threonine-protein kinase MARK2 (Homo sapiens) (Q7KZI7 whole entry, the tested form may be a part): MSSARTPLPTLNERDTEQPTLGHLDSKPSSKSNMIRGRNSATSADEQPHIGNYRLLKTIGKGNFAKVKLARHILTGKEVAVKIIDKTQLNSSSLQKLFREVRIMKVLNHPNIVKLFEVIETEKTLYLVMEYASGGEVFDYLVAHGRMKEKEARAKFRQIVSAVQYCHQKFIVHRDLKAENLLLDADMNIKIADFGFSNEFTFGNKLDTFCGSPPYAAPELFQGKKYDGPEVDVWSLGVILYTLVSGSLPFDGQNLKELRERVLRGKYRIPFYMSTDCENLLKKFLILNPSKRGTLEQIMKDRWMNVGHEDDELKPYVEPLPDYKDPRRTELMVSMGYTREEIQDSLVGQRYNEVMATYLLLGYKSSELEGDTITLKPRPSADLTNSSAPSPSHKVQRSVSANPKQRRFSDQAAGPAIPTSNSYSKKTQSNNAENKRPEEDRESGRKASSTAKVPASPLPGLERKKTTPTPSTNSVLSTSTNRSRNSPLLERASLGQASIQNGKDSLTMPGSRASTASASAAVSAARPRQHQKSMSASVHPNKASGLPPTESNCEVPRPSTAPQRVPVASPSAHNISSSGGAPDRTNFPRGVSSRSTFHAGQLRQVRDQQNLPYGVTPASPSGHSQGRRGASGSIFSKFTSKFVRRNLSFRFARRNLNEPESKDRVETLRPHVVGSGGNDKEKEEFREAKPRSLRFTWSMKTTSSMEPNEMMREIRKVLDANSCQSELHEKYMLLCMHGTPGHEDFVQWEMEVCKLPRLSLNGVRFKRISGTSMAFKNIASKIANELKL

[10] = target: Myosin-IIIa (Homo sapiens) (UniProt Q8NEV4); test: Binding affinity to wild-type human partial length MYO3A (M1 to K338 residues) expressed in bacterial expression system assessed as residual binding level at 1 uM by Kinomescan method relative to control
[11] = target: Serine/threonine-protein kinase Nek2 (Homo sapiens) (UniProt P51955); test: Binding affinity to wild-type human partial length NEK2 (M1 to K309 residues) expressed in bacterial expression system assessed as residual binding level at 1 uM by Kinomescan method relative to control
Sequence of Serine/threonine-protein kinase Nek2 (Homo sapiens) (P51955 whole entry, the tested form may be a part): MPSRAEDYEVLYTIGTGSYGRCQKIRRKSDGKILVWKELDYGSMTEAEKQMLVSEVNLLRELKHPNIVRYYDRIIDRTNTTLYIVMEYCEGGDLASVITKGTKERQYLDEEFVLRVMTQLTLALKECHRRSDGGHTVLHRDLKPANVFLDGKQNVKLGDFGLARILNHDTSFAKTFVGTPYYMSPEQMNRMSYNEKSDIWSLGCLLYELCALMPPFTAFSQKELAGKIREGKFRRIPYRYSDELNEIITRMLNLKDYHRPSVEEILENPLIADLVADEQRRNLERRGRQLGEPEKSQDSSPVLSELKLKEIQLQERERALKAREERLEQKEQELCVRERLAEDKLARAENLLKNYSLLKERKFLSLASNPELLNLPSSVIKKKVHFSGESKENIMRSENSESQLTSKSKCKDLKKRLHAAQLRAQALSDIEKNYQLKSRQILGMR

[12] = target: Serine/threonine-protein kinase Nek4 (Homo sapiens) (UniProt P51957); test: Binding affinity to wild-type human full length NEK4 (M1 to F841 residues) expressed in mammalian expression system assessed as residual binding level at 1 uM by Kinomescan method relative to control; in short: as §2
[13] = target: Phosphatidylinositol 4-phosphate 5-kinase type-1 alpha (Homo sapiens) (UniProt Q99755); test: Binding affinity to wild-type human full length PIP5K1A (M1 to H562 residues) expressed in bacterial expression system assessed as residual binding level at 1 uM by Kinomescan method relative to control
Sequence of Phosphatidylinositol 4-phosphate 5-kinase type-1 alpha (Homo sapiens) (Q99755 whole entry, the tested form may be a part): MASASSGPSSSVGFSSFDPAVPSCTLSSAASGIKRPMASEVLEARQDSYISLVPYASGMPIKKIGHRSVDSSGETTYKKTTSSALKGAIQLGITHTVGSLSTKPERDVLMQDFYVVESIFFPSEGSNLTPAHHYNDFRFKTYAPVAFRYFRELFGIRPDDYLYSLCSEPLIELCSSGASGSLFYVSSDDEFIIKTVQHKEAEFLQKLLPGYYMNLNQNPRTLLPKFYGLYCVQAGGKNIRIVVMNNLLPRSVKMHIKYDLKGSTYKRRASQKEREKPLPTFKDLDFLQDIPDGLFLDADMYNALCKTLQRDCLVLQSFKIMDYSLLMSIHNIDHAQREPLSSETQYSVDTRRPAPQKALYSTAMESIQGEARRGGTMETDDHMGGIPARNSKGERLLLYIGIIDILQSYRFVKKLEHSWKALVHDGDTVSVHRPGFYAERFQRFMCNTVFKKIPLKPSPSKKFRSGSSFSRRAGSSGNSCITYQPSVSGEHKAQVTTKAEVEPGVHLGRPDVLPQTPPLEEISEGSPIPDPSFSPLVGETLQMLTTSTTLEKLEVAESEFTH

[14] = target: Serine/threonine-protein kinase PLK4 (Homo sapiens) (UniProt O00444); test: Binding affinity to wild-type human partial length PLK4 (M1 to S273 residues) expressed in mammalian expression system assessed as residual binding level at 1 uM by Kinomescan method relative to control
[15] = target: Protein kinase C iota type (Homo sapiens) (UniProt P41743); test: Binding affinity to wild-type human partial length PRKCI (H215 to V587 residues) expressed in mammalian expression system assessed as residual binding level at 1 uM by Kinomescan method relative to control
[16] = tested on: Proto-oncogene tyrosine-protein kinase receptor Ret (Homo sapiens), P07949 [V804L]; test: Binding affinity to human partial length RET V804L mutant (E713 to D1014 residues) expressed in bacterial expression system assessed as residual binding level at 1 uM by Kinomescan method relative to control; in short: as §1
[17] = target: Dual serine/threonine and tyrosine protein kinase (Homo sapiens) (UniProt Q6XUX3); test: Binding affinity to wild-type human full length RIPK5 (M1 to T929 residues) expressed in mammalian expression system assessed as residual binding level at 1 uM by Kinomescan method relative to control
[18] = target: Serine/threonine-protein kinase TAO2 (Homo sapiens) (UniProt Q9UL54); test: Binding affinity to wild-type human partial length TAOK2 (M1 to A320 residues) expressed in mammalian expression system assessed as residual binding level at 1 uM by Kinomescan method relative to control
[19] = target: TGF-beta receptor type-1 (Homo sapiens) (UniProt P36897); test: Binding affinity to wild-type human partial length TGFBR1 (D179 to M503 residues) expressed in bacterial expression system assessed as residual binding level at 1 uM by Kinomescan method relative to control
[20] = target: TGF-beta receptor type-2 (Homo sapiens) (UniProt P37173); test: Binding affinity to wild-type human partial length TGFBR2 (I218 to K567 residues) expressed in bacterial expression system assessed as residual binding level at 1 uM by Kinomescan method relative to control
[21] = target: Transient receptor potential cation channel subfamily M member 6 (Homo sapiens) (UniProt Q9BX84); test: Binding affinity to wild-type human partial length TRPM6 (Q1723 to I1998 residues) expressed in mammalian expression system assessed as residual binding level at 1 uM by Kinomescan method relative to control
Sequence of Transient receptor potential cation channel subfamily M member 6 (Homo sapiens) (Q9BX84 whole entry, the tested form may be a part): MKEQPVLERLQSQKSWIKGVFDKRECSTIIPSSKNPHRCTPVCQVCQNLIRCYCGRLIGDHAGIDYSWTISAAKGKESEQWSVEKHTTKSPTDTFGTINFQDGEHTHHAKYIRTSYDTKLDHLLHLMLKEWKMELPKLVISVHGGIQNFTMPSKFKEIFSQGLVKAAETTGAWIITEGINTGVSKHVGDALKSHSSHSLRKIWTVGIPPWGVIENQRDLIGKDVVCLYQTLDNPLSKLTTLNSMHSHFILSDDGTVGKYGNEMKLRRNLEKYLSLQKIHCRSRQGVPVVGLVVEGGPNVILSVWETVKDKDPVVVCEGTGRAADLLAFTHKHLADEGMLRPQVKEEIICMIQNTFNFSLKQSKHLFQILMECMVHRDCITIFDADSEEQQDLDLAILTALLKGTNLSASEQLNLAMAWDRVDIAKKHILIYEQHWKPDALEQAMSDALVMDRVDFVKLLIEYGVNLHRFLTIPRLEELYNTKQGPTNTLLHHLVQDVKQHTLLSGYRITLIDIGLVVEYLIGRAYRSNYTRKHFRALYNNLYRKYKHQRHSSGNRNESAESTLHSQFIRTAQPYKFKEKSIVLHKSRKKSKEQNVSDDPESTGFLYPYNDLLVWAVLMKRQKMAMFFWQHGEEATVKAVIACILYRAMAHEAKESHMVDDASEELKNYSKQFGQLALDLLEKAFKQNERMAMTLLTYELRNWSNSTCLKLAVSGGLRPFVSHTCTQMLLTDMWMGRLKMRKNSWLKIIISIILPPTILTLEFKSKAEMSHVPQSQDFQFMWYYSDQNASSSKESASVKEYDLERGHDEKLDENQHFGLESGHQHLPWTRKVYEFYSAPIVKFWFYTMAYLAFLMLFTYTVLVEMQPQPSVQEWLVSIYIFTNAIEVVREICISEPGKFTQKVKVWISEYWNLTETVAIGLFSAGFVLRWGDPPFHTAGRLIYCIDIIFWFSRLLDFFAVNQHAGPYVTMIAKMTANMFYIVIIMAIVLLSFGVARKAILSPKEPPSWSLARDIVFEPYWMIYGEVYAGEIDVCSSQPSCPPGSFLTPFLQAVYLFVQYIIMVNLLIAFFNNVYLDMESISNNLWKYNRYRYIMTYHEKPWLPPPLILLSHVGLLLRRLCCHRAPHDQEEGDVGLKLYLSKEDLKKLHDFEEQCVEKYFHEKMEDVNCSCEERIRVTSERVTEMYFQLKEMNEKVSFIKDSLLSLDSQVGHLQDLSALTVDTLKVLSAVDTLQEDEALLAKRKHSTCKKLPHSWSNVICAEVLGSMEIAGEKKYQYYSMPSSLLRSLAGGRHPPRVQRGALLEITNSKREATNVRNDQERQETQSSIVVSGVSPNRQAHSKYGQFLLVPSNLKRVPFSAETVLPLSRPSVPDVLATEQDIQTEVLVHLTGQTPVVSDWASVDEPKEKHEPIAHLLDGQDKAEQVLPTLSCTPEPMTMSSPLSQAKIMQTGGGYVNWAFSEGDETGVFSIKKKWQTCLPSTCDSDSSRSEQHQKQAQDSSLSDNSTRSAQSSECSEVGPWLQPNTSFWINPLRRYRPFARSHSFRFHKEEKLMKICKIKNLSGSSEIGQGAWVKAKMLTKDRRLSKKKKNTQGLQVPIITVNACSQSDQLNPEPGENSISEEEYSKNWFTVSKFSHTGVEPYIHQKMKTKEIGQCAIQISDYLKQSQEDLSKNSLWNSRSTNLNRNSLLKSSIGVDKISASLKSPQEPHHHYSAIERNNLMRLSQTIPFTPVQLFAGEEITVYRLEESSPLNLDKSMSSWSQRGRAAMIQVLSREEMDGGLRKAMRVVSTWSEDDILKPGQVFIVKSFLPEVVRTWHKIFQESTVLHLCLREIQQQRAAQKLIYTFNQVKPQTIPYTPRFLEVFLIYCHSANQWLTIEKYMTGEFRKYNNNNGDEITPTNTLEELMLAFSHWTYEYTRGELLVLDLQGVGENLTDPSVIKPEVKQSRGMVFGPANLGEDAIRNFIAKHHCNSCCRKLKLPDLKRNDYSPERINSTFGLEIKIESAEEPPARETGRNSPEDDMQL

[22] = target: Tyrosine-protein kinase receptor TYRO3 (Homo sapiens) (UniProt Q06418); test: Binding affinity to wild-type human partial length TYRO3 (S497 to T814 residues) expressed in bacterial expression system assessed as residual binding level at 1 uM by Kinomescan method relative to control
Sequence of Tyrosine-protein kinase receptor TYRO3 (Homo sapiens) (Q06418 whole entry, the tested form may be a part): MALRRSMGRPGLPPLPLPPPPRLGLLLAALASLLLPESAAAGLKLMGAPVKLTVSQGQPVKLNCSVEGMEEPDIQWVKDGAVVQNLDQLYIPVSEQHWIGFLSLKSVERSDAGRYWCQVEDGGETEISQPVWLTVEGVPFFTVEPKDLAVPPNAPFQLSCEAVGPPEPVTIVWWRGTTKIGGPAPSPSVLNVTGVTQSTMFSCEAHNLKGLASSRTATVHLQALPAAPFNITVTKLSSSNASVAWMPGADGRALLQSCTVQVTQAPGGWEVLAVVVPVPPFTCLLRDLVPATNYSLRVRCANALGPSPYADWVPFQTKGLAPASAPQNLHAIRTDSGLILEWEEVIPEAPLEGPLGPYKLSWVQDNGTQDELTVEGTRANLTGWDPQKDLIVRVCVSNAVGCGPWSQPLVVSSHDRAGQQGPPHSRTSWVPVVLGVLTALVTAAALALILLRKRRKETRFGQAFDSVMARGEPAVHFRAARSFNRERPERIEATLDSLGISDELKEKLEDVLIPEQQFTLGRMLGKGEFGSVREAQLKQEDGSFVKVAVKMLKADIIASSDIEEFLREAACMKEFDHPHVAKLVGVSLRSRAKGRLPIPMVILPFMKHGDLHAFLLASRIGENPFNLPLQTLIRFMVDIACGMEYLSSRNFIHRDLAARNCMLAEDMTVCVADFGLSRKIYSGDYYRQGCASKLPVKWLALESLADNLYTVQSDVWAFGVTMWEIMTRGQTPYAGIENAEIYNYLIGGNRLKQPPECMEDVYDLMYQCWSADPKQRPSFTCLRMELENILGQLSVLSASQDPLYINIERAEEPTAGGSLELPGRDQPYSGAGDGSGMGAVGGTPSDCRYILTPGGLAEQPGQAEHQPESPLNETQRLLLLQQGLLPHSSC

[23] = target: Wee1-like protein kinase (Homo sapiens) (UniProt P30291); test: Binding affinity to wild-type human partial length WEE1 (M291 to K575 residues) expressed in bacterial expression system assessed as residual binding level at 1 uM by Kinomescan method relative to control
[24] = target: Receptor tyrosine-protein kinase erbB-2 (Homo sapiens, UniProt P04626); test: Inhibition of recombinant His-tagged human ErbB2 cytoplasmic domain expressed in baculovirus expression system by Z-LYTE assay

SMILES: C=CC(=O)Nc1cc(Nc2ncc(Cl)c(Nc3ccccc3S(=O)(=O)C(C)C)n2)c(OC)cc1N(C)CCN(C)C
- Activity [1]: 2.1%
- Activity [2]: 100%
- Activity [3]: 14%
- Activity [4]: 0%
- Activity [5]: 39%
- Activity [6]: 100%
- Activity [7]: 0.25%
- Activity [8]: 82%
- Activity [9]: 57%
- Activity [10]: 31%
- Activity [11]: 83%
- Activity [12]: 100%
- Activity [13]: 91%
- Activity [14]: 0.35%
- Activity [15]: 73%
- Activity [16]: 14%
- Activity [17]: 60%
- Activity [18]: 52%
- Activity [19]: 18%
- Activity [20]: 82%
- Activity [21]: 52%
- Activity [22]: 51%
- Activity [23]: 94%
- IC50 [24]: 37 nM
